Assay results as given in ChEMBL document CHEMBL5724801, “EUbOPEN Chemogenomics Library - Multiplex” (2024).
Where “and” joins values, the source holds several entries; their conditions need not be identical. Equal values may be shown once.

System: Fibroblast
Assay: Multiplex assay against human fibroblast
Type: toxicity, cell-based
Outline: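 Tubulin, mitochondrial-mass and membrane-permeability phenotypes are per cents of healthy-nucleus cells. Cells were gated by CellPathfinder machine learning into Hoechst high-intensity objects or normal cells, normal cells into healthy, pyknosed or fragmented nuclei, and pyknosed cells into mitotic or apoptotic. Before that, live cells stained at seeding with Hoechst33342, BioTracker Green Microtubule Cytoskeleton Dye, MitoTracker Red and Annexin V Alexa Fluor 680 were imaged on a CQ1 microscope at 37°C and 5% CO2 after compound addition.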

[1] = 12 h, 1 µM, compound concentration 1 uM
[2] = 12 h, 10 µM, compound concentration 10 uM
[3] = 24 h, 1 µM, compound concentration 1 uM
[4] = 24 h, 10 µM, compound concentration 10 uM
[5] = 48 h, 1 µM, compound concentration 1 uM
[6] = 48 h, 10 µM, compound concentration 10 uM

For `CC(C)(c1ccc(O)cc1)c1ccc(O)cc1` [BISPHENOL A], the “Population Apoptotic (%)” value [1] was 18.37% and 18.42%, the “Population Fragmented Nuclei (%)” value [1] was 10.19% and 4.35% and the “Population Healthy Nuclei (%)” value [1] was 58.6% and 79.13%. For the same compound, the “Population Hoechst High Intensity Objects (%)” value [1] was 0%, the “Population Membrane Permeable-Phenotype (%)” value [1] was 2.17% and 2.75% and the “Population Mitochondria Different-Phenotype (%)” value [1] was 8.7% and 5.49%. For the same compound, the “Population Mitotic Cells (%)” value [1] was 81.63% and 81.58%, the “Population Normal (%)” value [1] was 100% and the “Population Pyknosed Nuclei (%)” value [1] was 31.21% and 16.52%. The “Population Tubulin-Different-Phenotype (%)” value [1] was 15.22% and 10.44%, the “Total Cell Count” value [1] was 157 and 230 and the “Population Apoptotic (%)” value [2] was 4.76% and 2.94%. The “Population Fragmented Nuclei (%)” value [2] was 8.94% and 3.67%, the “Population Healthy Nuclei (%)” value [2] was 67.6% and 82.45% and the “Population Hoechst High Intensity Objects (%)” value [2] was 0%. The “Population Membrane Permeable-Phenotype (%)” value [2] was 3.31% and 0.99%, the “Population Mitochondria Different-Phenotype (%)” value [2] was 7.44% and 5.45% and the “Population Mitotic Cells (%)” value [2] was 95.24% and 97.06%. For the same compound, the “Population Normal (%)” value [2] was 100%, the “Population Pyknosed Nuclei (%)” value [2] was 23.46% and 13.88% and the “Population Tubulin-Different-Phenotype (%)” value [2] was 14.88% and 19.31%. The “Total Cell Count” value [2] was 179 and 245, the “Population Fragmented Nuclei (%)” value [3] was 7.23% and 3.8% and the “Population Healthy Nuclei (%)” value [3] was 68.07% and 86.92%. The “Population Hoechst High Intensity Objects (%)” value [3] was 0%, the “Population Membrane Permeable-Phenotype (%)” value [3] was 4.42% and 3.88% and the “Population Mitochondria Different-Phenotype (%)” value [3] was 5.31% and 2.91%. The “Population Mitotic Cells (%)” value [3] was 90.24% and 59.09%, the “Population Normal (%)” value [3] was 100% and the “Population Pyknosed Nuclei (%)” value [3] was 24.7% and 9.28%. For the same compound, the “Population Tubulin-Different-Phenotype (%)” value [3] was 14.16% and 12.14%, the “Total Cell Count” value [3] was 166 and 237 and the “Population Apoptotic (%)” value [4] was 6.45% and 4.76%. For the same compound, the “Population Fragmented Nuclei (%)” value [4] was 7.18% and 3.7%, the “Population Healthy Nuclei (%)” value [4] was 76.92% and 87.65% and the “Population Hoechst High Intensity Objects (%)” value [4] was 0%. The “Population Membrane Permeable-Phenotype (%)” value [4] was 2.67% and 1.88%, the “Population Mitochondria Different-Phenotype (%)” value [4] was 6% and 4.23% and the “Population Mitotic Cells (%)” value [4] was 93.55% and 95.24%. The “Population Normal (%)” value [4] was 100%, the “Population Pyknosed Nuclei (%)” value [4] was 15.9% and 8.64% and the “Population Tubulin-Different-Phenotype (%)” value [4] was 16% and 16.43%. For the same compound, the “Total Cell Count” value [4] was 195 and 243, the “Population Apoptotic (%)” value [5] was 50% and 33.33% and the “Population Fragmented Nuclei (%)” value [5] was 8.98% and 4.96%. The “Population Healthy Nuclei (%)” value [5] was 86.23% and 86.36%, the “Population Hoechst High Intensity Objects (%)” value [5] was 0% and the “Population Membrane Permeable-Phenotype (%)” value [5] was 0.69% and 2.39%. The “Population Mitochondria Different-Phenotype (%)” value [5] was 11.11% and 3.83%, the “Population Mitotic Cells (%)” value [5] was 50% and 66.67% and the “Population Normal (%)” value [5] was 100%. For the same compound, the “Population Pyknosed Nuclei (%)” value [5] was 4.79% and 8.68%, the “Population Tubulin-Different-Phenotype (%)” value [5] was 3.47% and 12.92% and the “Total Cell Count” value [5] was 167 and 242. For the same compound, the “Population Apoptotic (%)” value [6] was 25% and 14.29%, the “Population Fragmented Nuclei (%)” value [6] was 8.49% and 3.36% and the “Population Healthy Nuclei (%)” value [6] was 85.85% and 90.76%. The “Population Hoechst High Intensity Objects (%)” value [6] was 0%, the “Population Membrane Permeable-Phenotype (%)” value [6] was 0% and 4.63% and the “Population Mitotic Cells (%)” value [6] was 75% and 85.71%. The “Population Normal (%)” value [6] was 100%, the “Population Pyknosed Nuclei (%)” value [6] was 5.66% and 5.88% and the “Population Tubulin-Different-Phenotype (%)” value [6] was 7.14% and 18.52%. For the same compound, the “Total Cell Count” value [6] was 212 and 238.
